AF4-AF9 inh: MLL-AF4/AF9 protein interaction inhibition; P42568; hit rate 0.47% among 350,000; AID 651704; inhibition, % at 10 µM; AlphaScreen, biotin-AF4 peptide binding to FLAG-AF9;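 active = every replicate reaching a set inhibition limit, whatever the replicate mean, cut at about 25% in these data; inconclusive = mean inhibition reaches that limit but some replicates miss it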;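 also: 0% = plate neutral control median and 100% = total signal loss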
Target sequence (P42568 whole entry, looked up): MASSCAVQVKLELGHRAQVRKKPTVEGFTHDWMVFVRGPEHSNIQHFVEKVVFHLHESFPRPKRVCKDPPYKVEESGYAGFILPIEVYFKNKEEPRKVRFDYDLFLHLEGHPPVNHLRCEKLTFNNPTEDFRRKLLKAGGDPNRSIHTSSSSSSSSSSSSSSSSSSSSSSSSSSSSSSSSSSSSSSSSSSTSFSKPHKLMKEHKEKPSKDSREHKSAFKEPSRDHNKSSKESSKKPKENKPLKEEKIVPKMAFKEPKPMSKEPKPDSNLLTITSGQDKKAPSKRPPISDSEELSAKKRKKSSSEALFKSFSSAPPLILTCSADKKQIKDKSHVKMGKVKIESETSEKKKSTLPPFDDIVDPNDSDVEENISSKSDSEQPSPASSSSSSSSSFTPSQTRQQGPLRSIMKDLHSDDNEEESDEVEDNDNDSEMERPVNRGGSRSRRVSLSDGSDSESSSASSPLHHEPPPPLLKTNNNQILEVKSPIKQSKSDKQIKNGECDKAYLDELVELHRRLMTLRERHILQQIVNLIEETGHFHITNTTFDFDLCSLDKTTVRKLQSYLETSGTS
S100A4 inh HTS: inhibitors of human S100A4 binding to myosin IIA peptide | hit rate 0.14% among 360,000 | P26447 | inhibition, % at 10.7 µM | S100A4/TAMRA-MyoIIA peptide fluorescence polarization;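 active = mean inhibition of at least 70% across replicates, with every replicate also reaching that level; inconclusive = mean inhibition reaches 70% but some replicates fall short; inactive = mean inhibition below 70%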
Target sequence (P26447 whole entry, looked up): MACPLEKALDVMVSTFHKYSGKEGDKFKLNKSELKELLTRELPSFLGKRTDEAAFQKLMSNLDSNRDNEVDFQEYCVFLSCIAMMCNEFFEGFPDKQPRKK
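Test system: S100A4 monomer protein; Medium: HEPES pH 7.2 with CaCl2, KCl, NaCl, DTT, Triton; Probe or stimulus: TAMRA-labelled myosin IIA heavy-chain peptide probe, 5 nM; Doses: one dose per compound; Times: polarization read 5 min after assay mix addition, stable 5–60 min; Benchmarks: neutral control DMSO, positive control TFP.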
CaV13 FRET inh: Disruptors of the CACNA1D IQ motif to Ca2+-dependent inactivation inhibitor domain association, primary screening, Förster resonance energy transfer in intact living …; HEK cells, CFP/YFP FRET ICDI-IQ, plate reader, 10 min; percent FRET-ratio fall versus neutral wells; hit rate 0.098% among 340,000; inhibition, % at 12.3 µM;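 active = mean replicate inhibition of at least 30% and at least 1% of replicates passing that level; inconclusive = only one of the two criteria is met; inactive = neither criterion is met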;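 also: 0% = median of the neutral control wells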
SIRT5 inh: blocks human SIRT5 desuccinylation of peptide. Q9NXA8. AID 652115. inhibition, % at 15 µM. hit rate 1.1% among 330,000. Purified SirT5, succinyl-peptide AMC, trypsin-coupled fluorescence; in the data active = inhibition above about 15%; inconclusive = no clear call, values can overlap the other calls
DENV2 CPE: protects cells from dengue virus 2 cytopathic effect | DENV2-infected cells, cytopathic effect rescue, plate reader | hit rate 1.7% among 350,000 | CPE inhibition, % at 9.99 µM; in the data active = CPE inhibition above about 20%, passing the limit was not always enough; inconclusive = no clear call, values can overlap the other calls; tested in BHK-21 cells;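 also: 0% = median of neutral control wells and 100% = median of positive control wells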
Numbers without * were called inactive; u = inconclusive; x = no result given. An excerpt weighted towards active compounds, which were near 2.7% of everything screened.

SMILES | AF4-AF9 inh | S100A4 inh HTS | CaV13 FRET inh | SIRT5 inh | DENV2 CPE
O=C(Nc1ccc(Cl)cc1)N[C@@H]1CC[C@@H](CCn2cc(Cc3ccccc3)nn2)O[C@H]1CO | 3 | 3 | x | -1 | 5
Cc1ccc(S(=O)(=O)N[C@@H]2C=C[C@H](CC(=O)N3CCN(c4ccccc4)CC3)O[C@@H]2CO)cc1 | 1 | -12 | x | 25* | 0
O=C(C[C@@H]1C[C@H]2c3cc(NC(=O)c4cccnc4)ccc3O[C@H]2[C@@H](CO)O1)NC1CCCCC1 | -1 | -2 | x | 1 | 3
COc1ccc(S(=O)(=O)Nc2ccc3c(c2)C(=O)N([C@@H](C)CO)C[C@H](C)[C@H](CN(C)Cc2ccncc2)OCCCC[C@H](C)O3)cc1 | 2 | -1 | x | 2 | 106*
CCC(=O)Nc1ccc2c(c1)C(=O)N(C)C[C@H](OC)[C@@H](C)CN(CC1CC1)[C@@H](C)CO2 | -1 | -5 | x | -4 | 1
C[C@H]1CN=C(Nc2ccccc2)N1CC1CCC1 | 3 | 2 | -10 | -3 | 19
Cc1ccc(Cc2c(-c3ccc(Cl)cc3)nc3c(Cl)cc(C(F)(F)F)cn23)cc1 | 1 | -4 | -4 | -7 | -4
O=C(C[C@H]1CC[C@H]2[C@@H](COC[C@H](O)CN2C(=O)c2ccccn2)O1)NC1CCC1 | -1 | 33 | x | 4 | -2
CCOc1ccc(OCCCC(=O)Nc2cc(Cl)ccc2-n2cncn2)cc1 | 2 | -1 | -6 | -6 | 10
CCC(CO)NC(=O)c1ccccc1C(F)(F)F (configuration not stated) | 5 | 26 | -1 | 23* | -7
Cc1nc2c(-c3ccc(Cl)cc3)c(C)[nH]n2c(=O)c1Cc1ccccc1 | 7 | 1 | 4 | 17* | -1
Cc1cccn2c(=O)c3cc(C(=O)NCC4CCCO4)c(=N)n(C4CCCC4)c3nc12 (configuration not stated) | -3 | -2 | 23 | 81* | -2
C[C@H](O)C#Cc1ccc([C@H]2[C@H]3CN(C(=O)c4cccc(F)c4)CCCCN3[C@H]2CO)cc1 | 1 | 1 | x | 2 | -10
COCCNC(=O)C1CC2Cn3c(nc4cc5ccccc5cc43)C2N1C (configuration not stated) | -7 | -2 | -13 | x | 12
C[C@H]1CN([C@@H](C)CO)S(=O)(=O)c2ccc(/C=C/c3ccccc3)cc2O[C@@H]1CN(C)Cc1ccccc1 | 10 | 5 | x | 22* | 5
CN1C(=O)c2cc(NC(=O)c3cccs3)ccc2OC[C@@H]2O[C@@H](CC(=O)NCCN3CCCCC3)CC[C@H]21 | 1 | -4 | x | -1 | 41*
CCS(=O)(=O)N[C@@H]1C=C[C@H](CC(=O)Nc2ccc(-c3ccccc3)cc2)O[C@@H]1CO | -1 | -2 | x | x | 70*
O=C(Nc1ccc2c(c1)[C@H]1C[C@H](CC(=O)N3CCOCC3)O[C@H](CO)[C@H]1O2)NC1CCCCC1 | -1 | 1 | x | 0 | 3
O=C1NC(Cc2ccccc2)c2nc3ccc(Cl)cc3c(=O)n2-c2cc(Cl)ccc21 (configuration not stated) | 2 | -4 | -6 | x | -12
CC(=O)N1CC[C@@H]2[C@H](CO)Nc3ccc(C#Cc4cccnc4)cc3[C@@H]21 | 1 | -1 | x | 18* | 5
O=C(Cc1ccccc1)N1CC2(C1)[C@H](c1ccccc1)[C@@H](CO)N2S(=O)(=O)Cc1ccccc1 | -15 | 11 | x | 1 | 33*
CCN(CC)CCCN(C(=O)c1ccco1)c1nc(-c2ccc(C)cc2)cs1 | 17 | 3 | 5 | 0 | -1
Cc1ccccc1S(=O)(=O)N1C[C@@H](O)COC[C@H]2O[C@@H](CC(=O)N3CCCCC3)CC[C@@H]21 | 0 | -25 | x | -2 | -4
CC(=O)Nc1nnc(-c2ccc(Cl)s2)o1 | 45* | -6 | -6 | -1 | 0
C[C@H]1CN([C@@H](C)CO)C(=O)c2cc(NC(=O)CCC(F)(F)F)ccc2O[C@H]1CN(C)C(=O)Nc1ccccc1 | -5 | u | x | 10 | 4
SMILES | AF4-AF9 inh | S100A4 inh HTS | CaV13 FRET inh | SIRT5 inh | DENV2 CPE
Cc1noc(C)c1S(=O)(=O)Nc1ccc2c(c1)C(=O)N([C@H](C)CO)C[C@@H](C)[C@@H](CN(C)C(=O)Nc1cccc3ccccc13)O2 | -2 | -6 | x | 3 | -3
CN1CCN(C(=O)[C@@H]2[C@@H](CO)[C@@H]3Cn4c(ccc(/C=C/c5ccccc5)c4=O)[C@@H]3N2CC2CC2)CC1 | 5 | 5 | x | -36 | -2
CCNC(=O)C1CCCN(C(=O)c2ccc(OC)cc2)CC1 (configuration not stated) | -2 | -3 | -5 | -5 | -4
O=C(C[C@H]1CC[C@H]2[C@@H](COC[C@H](O)CN2Cc2cccc(C(F)(F)F)c2)O1)NCc1ccncc1 | -1 | -2 | x | 17* | -3
O=C(C[C@@H]1C=C[C@@H](NC(=O)CN2CCOCC2)[C@H](CO)O1)NCCc1ccccc1 | 0 | 3 | x | -1 | -1
O=C(Nc1cccc(C(=O)O)c1)/C(=C\c1ccco1)NC(=O)c1ccccc1 | -2 | 7 | -3 | -3 | 50*
COCCCNC(=O)C[C@@H]1C[C@@]2(C(=O)OC)CC(C)(C)CC=C2N(Cc2ccc3c(c2)OCO3)C1=O | x | -1 | -16 | -1 | 13
O=C(C[C@H]1CC[C@H]2[C@@H](COC[C@@H](O)CN2C(=O)c2ccc(F)cc2)O1)N1CCOCC1 | -2 | -4 | x | 1 | -3
COc1ccc(NC(=O)[C@@H]2CC=C[C@@H]3CCN(Cc4ccccc4)C(=O)[C@@H]32)cc1 | 1 | 2 | -5 | x | 25*
Cc1ccc(C(=O)O/N=C(\N)c2ccccn2)cc1 | -7 | -4 | -5 | -2 | 29*
C[C@@H]1CN([C@H](C)CO)C(=O)c2cc(-c3ccc(F)cc3)cnc2O[C@H]1CN(C)Cc1cncnc1 | -5 | 107* | x | 3 | 5
O=C(C[C@H]1CC[C@@H]2[C@H](COC[C@@H](O)CN2Cc2ccc3c(c2)OCO3)O1)Nc1ccccc1 | 0 | -3 | x | -1 | 17
C[C@H]1CCCCO[C@@H](CN(C)C(=O)CCCN(C)C)[C@@H](C)CN([C@@H](C)CO)C(=O)c2cc(NS(=O)(=O)c3ccc(F)cc3)ccc2O1 | 4 | 0 | x | -3 | -10
Cc1ccc(S(=O)(=O)Nc2ccc3c(c2)C(=O)N([C@H](C)CO)C[C@@H](C)[C@@H](CN(C)S(C)(=O)=O)OCCCC[C@H](C)O3)cc1 | -1 | -5 | x | 2 | 13
Cc1ccc(S(=O)(=O)N(C)C[C@@H]2Oc3ccc(NC(=O)Nc4ccc(F)cc4)cc3CC(=O)N([C@@H](C)CO)C[C@H]2C)cc1 | 2 | -12 | x | 2 | x
Cc1ccc(S(=O)(=O)NCC[C@H]2CC[C@@H](NC(=O)c3ccccn3)[C@@H](CO)O2)cc1 | -2 | 3 | x | -3 | -6
COc1cc(/C=C2\C(=N)N3N=C(S(C)(=O)=O)SC3=NC2=O)ccc1OCCOc1ccccc1C | 8 | -1 | -4 | 33* | 3
CCCN1[C@@H]2Cn3c(ccc(-c4ccccc4)c3=O)[C@H]1[C@@H](C(=O)NCC)[C@@H]2CO | -1 | -3 | x | 3 | 3

Compound activity from PubChem BioAssay.
